# Assay results gathered from unrelated publications.
# Medium: plasma
SMILES,host,route,dose,notes,Cmax
N#Cc1ccc(Nc2nc(N)cc(Oc3c(F)cc(-c4ccc(C#N)cc4)cc3F)n2)cc1,Sprague-Dawley rat,intravenous,1 mg/kg,,251 ng/mL
CC[C@H](C)[C@H](NC(=O)[C@H](Cc1ccccc1)NC(=O)[C@H](CCC(=O)O)NC(=O)[C@H](CCCNC(=N)N)NC(=O)[C@H](C)NC(=O)[C@H](C)NC(=O)[C@H](CCC(N)=O)NC(=O)[C@H](CCC(=O)O)NC(=O)[C@H](CCC(=O)O)NC(=O)[C@H](CC(C)C)NC(=O)[C@H](Cc1ccc(O)cc1)NC(=O)[C@H](CO)NC(=O)[C@H](CO)NC(=O)[C@@H](NC(=O)[C@H](CC(=O)O)NC(=O)[C@H](CO)NC(=O)[C@@H](NC(=O)[C@H](Cc1ccccc1)NC(=O)[C@@H](NC(=O)CNC(=O)[C@H](CCC(=O)O)NC(=O)[C@H](C)NC(=O)CCc1c[nH]cn1)[C@@H](C)O)[C@@H](C)O)C(C)C)C(=O)N[C@@H](C)C(=O)N[C@@H](Cc1c[nH]c2ccccc12)C(=O)N[C@@H](CC(C)C)C(=O)N[C@H](C(=O)N[C@@H](CCCNC(=N)N)C(=O)NCC(=O)N[C@@H](CCCNC(=N)N)C(=O)N[C@@H](CCCCNC(=O)COCCOCCNC(=O)COCCOCCNC(=O)CC[C@H](NC(=O)CCCCCCCCCCCCCCCCC(=O)O)C(=O)O)C(=O)O)C(C)C,rat,subcutaneous,20 nmol/kg,,64.2 nM
CNCc1cc(-c2ccccc2F)n(S(=O)(=O)c2cccnc2)c1,male Sprague-Dawley rat,oral,10 mg/kg,,140 ng/mL
COc1ccc2c(Cc3ccccc3F)c3n(c(=O)c2c1OC)CCc1cc2c(cc1-3)OCO2,rat,oral,5 mg/kg,,310 ng/mL
Cc1c(-c2ccccc2)cccc1N1C(=O)c2cc(CN[C@H](C(=O)O)C(C)O)c(OCc3cccc(C#N)c3)cc2C1=O (stereo partly shown),Sprague-Dawley rat,intravenous,5 mg/kg,,4350 ng/mL
COc1nc(-c2cc(C)c(N[C@@H](C)c3cc(F)cc(F)c3)nn2)ccc1-n1cnc(C)c1,male Sprague-Dawley rat,intravenous,1 mg/kg,single dose,3570 ng/mL
CCc1cc(C(=O)NC)c2nccc(N3CCc4c(cc(Cn5ccnc5)cc4-c4cn(C)nc4C(F)(F)F)C3=O)c2c1,male Sprague-Dawley rat,oral,100 mg/kg,single dose,10100 ng/mL
COc1ccc(C(C)=O)c(O)c1,male Sprague-Dawley rat,oral,100 mg/kg,,8460 ng/mL
COCc1nn(Cc2ccc(Cn3ccccc3=O)cc2)cc1C(=O)NCc1c(C#N)ccc(OC)c1F,male Sprague-Dawley rat,oral,10 mg/kg,,360 ng/mL
O=C(Nc1cc(F)c(F)c(F)c1)c1ccc(F)c(S(=O)(=O)NCc2cccc(B(O)O)c2)c1,male Sprague-Dawley rat,intravenous,2 mg/kg,,460 ng/mL
N#Cc1[nH]nnc1-c1cccc(-c2cc(F)cc(C(F)(F)F)c2)c1,male Sprague-Dawley rat,oral,10 mg/kg,,5750 ng/mL
C=CC(=O)N1CC2CC(n3nc(-c4ccc(C(=O)Nc5ccccn5)cc4)c4c(N)ncnc43)CC2C1 (stereo not shown),male Wistar rat,oral,100 mg/kg,,2880 ng/mL
N#Cc1[nH]nnc1-c1cccc(OCc2cc(C(F)(F)F)ccc2C(F)(F)F)c1,male Sprague-Dawley rat,oral,10 mg/kg,,4820 ng/mL
COCc1nn(Cc2ccc(Cn3ccccc3=O)cc2)cc1C(=O)NCc1nccc(OC)c1F,male Sprague-Dawley rat,oral,10 mg/kg,,1940 ng/mL
CC(C)(C)C[C@H]1N[C@@H](C(=O)NCC[C@H](O)CO)[C@H](c2cccc(Cl)c2)[C@@]12C(=O)Nc1cc(Cl)c(F)cc12,rat,oral,25 mg/kg,,6400 nM
Cl.Clc1ccc2c(c1)nc(N1CCNCC1)n2Cc1ccccc1,rat,oral,5 mg/kg,,800 nM
COc1cc2c3c(n(CCCN4CCOCC4)c(=O)c2cc1OC)-c1cc2c(cc1C3=O)OCO2,female Fischer 344 rat,intravenous,24 mg/m²,single dose,568 ng/mL
CCc1cc(OC)c2nccc(N3CCc4c(cc(Cn5ccnc5)cc4-c4cn(C)nc4C(F)(F)F)C3=O)c2c1,male Sprague-Dawley rat,oral,50 mg/kg,,2700 ng/mL
Cc1ccc(S(=O)(=O)n2cc3c4c2C(=O)C(NCc2ccc(Cl)cc2)=CC4=NCC3)cc1,rat,intravenous,5 mg/kg,single dose,1240 ng/mL
COCc1nn(Cc2ccc(Cn3ccccc3=O)cc2)cc1C(=O)NCc1c(F)ccc(OC)c1F,male Sprague-Dawley rat,oral,10 mg/kg,,2890 ng/mL
CCOC(=O)[C@@]12C[C@@H]1[C@@H](n1ccc3c(NC)nc(C#Cc4ccc(Cl)s4)nc31)[C@H](O)[C@@H]2O,male Sprague-Dawley rat,oral,3 mg/kg,,67.1 ng/mL
Cc1noc(-c2cc3cc(-c4nc(C(=O)NCc5ccncc5)[nH]c4C)ccc3[nH]2)n1,Sprague-Dawley rat,oral,10 mg/kg,suspension,2200 nM
